Experimental data from different studies.
Protocols differ between the studies behind these lines.
Target: Phosphatidylinositol 4-kinase beta (PI4KB, Homo sapiens, UniProt Q9UBF8)

Structure (SMILES)	assay	conditions	remaining binding [%]
COc1ncc2cc3ccccc3nc2c1C#N	cell-free assay, competition with immobilised ligand	5 µM	25
CN(C)C(=O)Cn1cc(-c2nc([C@@](C)(c3ccc(-c4cnc(N)nc4)cc3)C3CC3)no2)cn1	cell-free assay, competition with immobilised ligand	1 µM	92
CN(C)c1nccc(-c2cnn3ncccc23)n1	binding	1 µM	58
O=C(c1ccc(Nc2nccc(-c3cc4ccccc4s3)n2)cc1)N1CCC(N2CCCC2)CC1	binding, competition with immobilised ligand	1 µM	58
COc1cnc(Nc2cccc(S(N)(=O)=O)c2)nc1N1CCN(c2ccccc2)CC1	binding, competition with immobilised ligand	1 µM	53
C=CC(=O)N1CCC(C(=O)NCC(=O)N2CCN(c3nc(-c4cnc(N)nc4C(F)F)nc(N4CCOCC4)n3)CC2)CC1	binding, competition with immobilised ligand	1 µM	100
CNCc1ccccc1-c1csc([C@@H](C)Nc2nc(C)nc3cc(OC)c(OC)cc23)c1	cell-free assay, competition with immobilised ligand	1 µM	82
C[C@@H](c1ccc(-n2cnc3c(N)ncnc32)cc1)N1CCc2nn(C)c(Cc3ccccc3)c2C1=O	binding, competition with immobilised ligand	0.1 µM	42
O=C(c1ccc(Nc2ncc(Cl)c(-c3cc4ccccc4s3)n2)cc1)N1CCC(N2CCCC2)CC1	binding, competition with immobilised ligand	1 µM	76
N[C@H]1CCN(c2nccc(-c3cnn4ncccc34)n2)C1	binding	1 µM	100
Cc1c(C(=O)O)cc(-c2ccc(C3CCNCC3)cc2)c2ccc(-c3ccc(C(F)(F)F)cc3)cc12	cell-free assay, competition with immobilised ligand	1 µM	100
c1cnn2ncc(-c3ccnc(N4CCC45COC5)n3)c2c1	binding	1 µM	12
COCCOc1nc(-c2ccc(Cl)nc2)nc2c1CN(C(=O)c1ncn3ccccc13)CC2	cell-free assay, competition with immobilised ligand	0.1 µM	100
COc1ccnn2ncc(-c3ccnc(N(C)C)n3)c12	binding	1 µM	65
CC(=O)C1=C(C)N(c2cccc(C(F)(F)F)c2)C(=O)N[C@@H]1c1ccc(C#N)nc1	cell-free assay, competition with immobilised ligand	1 µM	100
Nc1ncc2c(n1)-c1c([nH]c3ccc(C#CC4CC4)cc13)CCCC2	binding, competition with immobilised ligand	1 µM	100
FC(F)(F)c1ccc2c(c1)nc(-c1cccnc1)n2C1CC1	cell-free assay, competition with immobilised ligand	1 µM	94
C[C@H]1CCN(c2nccc(-c3cnn4ncccc34)n2)C1	binding	1 µM	19
FC(F)(F)Oc1cccc(-c2cnc3ccc(-c4ccncc4)nn23)c1	binding, competition with immobilised ligand	5 µM	0.05
O=C(NCC1CCOCC1)c1n[nH]cc1NC(=O)c1c(F)cccc1F	binding, competition with immobilised ligand	1 µM	92
Cc1cnc(Nc2ccc(C(=O)N3CCC(N4CCCC4)CC3)cc2)nc1-c1cc2ccccc2s1	binding, competition with immobilised ligand	1 µM	77
F[C@@H]1CCN(c2nccc(-c3cnn4ncccc34)n2)C1	binding	1 µM	89
